Common to all, as to format: functional
Test [1] has as its system Enterobacter cloacae. As to the kind of experiment: Minimum inhibitory concentration against Enterobacter cloacae (265A beta-lactamase containing). The gist of the method: (§1)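 Agar dilution: compounds diluted in 0.1 M phosphate buffer pH 7.0 and incorporated into Mueller-Hinton agar with 1% Bacto-Supplement C at 50 °C. Fresh overnight cultures diluted to about 1×10^4 cells/µL; 1 µL spotted on plates. Incubated overnight at 35 °C in ambient air. MIC taken as the lowest concentration preventing visible growth.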

Test [2] deals with Enterobacter cloacae. Put plainly: Minimum inhibitory concentration against Enterobacter cloacae (EB5). The essentials:
as §1

Test [3] concerns Escherichia coli. As to the kind of experiment: Minimum inhibitory concentration against Escherichia coli (EC14). The essentials:
as §1

In test [4] the test system is Escherichia coli. As to the kind of experiment: Minimum inhibitory concentration against Escherichia coli (TEM beta-lactamase containing). The gist of the method:
as §1

A further test relates to Haemophilus influenzae. As to the kind of experiment: Minimum inhibitory concentration against Haemophilus influenzae (C.L.). The gist of the method: as §1
For test [5], the system named is Klebsiella. Put plainly: Minimum inhibitory concentration against Klebsiella (KAE beta-lactamase containing). The gist of the method: as §1
Test [6] deals with Klebsiella. As to the kind of experiment: Minimum inhibitory concentration against Klebsiella (X26). The gist of the method: as §1
Another test deals with Morganella morganii. As to the kind of experiment: Minimum inhibitory concentration against Proteus morganii (PR 15). The gist of the method:
as §1

A further test deals with Pseudomonas aeruginosa. As to the kind of experiment: Minimum inhibitory concentration against Pseudomonas aeruginosa (X528). The gist of the method: as §1
A further test has as its system Providencia rettgeri. As to the kind of experiment: Minimum inhibitory concentration against Proteus rettgeri (C24). The gist of the method:
as §1

The next test relates to Salmonella. As to the kind of experiment: Minimum inhibitory concentration against Salmonella (X514). The gist of the method: as §1
Test [7] concerns Staphylococcus epidermidis. Put plainly: Minimum inhibitory concentration against Staphylococcus epidermidis (222). The gist of the method: as §1
The test system of the next test is Streptococcus pyogenes. As to the kind of experiment: Minimum inhibitory concentration against Streptococcus pyogenes (C203). The essentials: as §1
The test system of the next test is Streptococcus pneumoniae. Put plainly: Minimum inhibitory concentration against Streptococcus pneumoniae (PARK). The gist of the method: as §1
For another test, the system named is Staphylococcus aureus. As to the kind of experiment: Minimum inhibitory concentration against Staphylococcus aureus (X1.1). The essentials:
as §1

Where [8] appears, read: Enterobacter cloacae, read-out: MIC.
Setting [9] is: Escherichia coli, read-out: MIC.
Setting [10] is: Haemophilus influenzae, read-out: MIC.
Where [11] appears, read: Morganella morganii, read-out: MIC.
Where [12] appears, read: Pseudomonas aeruginosa, read-out: MIC.
The mark [13] stands for this setting: Providencia rettgeri, read-out: MIC.
Where [14] appears, read: Staphylococcus epidermidis, read-out: MIC.
The mark [15] stands for this setting: Streptococcus pyogenes, read-out: MIC.
Setting [16] is: Streptococcus pneumoniae, read-out: MIC.
Where [17] appears, read: Staphylococcus aureus, read-out: MIC.

The structures appear in SMILES notation. Values after ≈ are worked out from the molar mass of the structure shown.

Consider `CO/N=C(\C(=O)N[C@@H]1C(=O)N2C(C(=O)O)=C(COC(C)=O)CS[C@H]12)c1csc(N)n1` [CEFOTAXIME], for which the MIC in the test with Enterobacter cloacae [1] (setting [8]) was 32 µg/mL (≈ 70.3 µM); with Enterobacter cloacae [2] (setting [8]), 0.125 µg/mL (≈ 0.274 µM); in the test with Escherichia coli [3] (setting [9]), 0.03 µg/mL (≈ 0.0659 µM); with Escherichia coli [4] (setting [9]), 0.03 µg/mL (≈ 0.0659 µM); in the test with Haemophilus influenzae (setting [10]), 0.015 µg/mL (≈ 0.0329 µM); with Klebsiella [5] (Klebsiella, read-out: MIC) it was 2 µg/mL (≈ 4.39 µM). In addition, the MIC was 0.008 µg/mL (≈ 0.0176 µM) in the test with Klebsiella [6] (Klebsiella, read-out: MIC); 0.25 µg/mL (≈ 0.549 µM) with Morganella morganii (setting [11]); 32 µg/mL (≈ 70.3 µM) with Pseudomonas aeruginosa (setting [12]); 0.125 µg/mL (≈ 0.274 µM) with Providencia rettgeri (setting [13]); 0.03 µg/mL (≈ 0.0659 µM) in the test on Salmonella (Salmonella, read-out: MIC); 2 µg/mL (≈ 4.39 µM) in [7] (setting [14]). Besides, the MIC in the test with Streptococcus pyogenes (setting [15]) was determined as 0.015 µg/mL (≈ 0.0329 µM); in the test with Streptococcus pneumoniae (setting [16]), 0.015 µg/mL (≈ 0.0329 µM); with Staphylococcus aureus (setting [17]), 2 µg/mL (≈ 4.39 µM).

Turning to `CO/N=C(/C(=O)N[C@@H]1C(=O)N2C(C(=O)O)=C(S(C)(=O)=O)CC[C@H]12)c1csc(N)n1`, the MIC in the test on Enterobacter cloacae [1] (setting [8]) was above 128 µg/mL; in the test on Enterobacter cloacae [2] (setting [8]) it was 2 µg/mL (≈ 4.51 µM); with Escherichia coli [3] (setting [9]), 0.25 µg/mL (≈ 0.564 µM); in the test on Escherichia coli [4] (setting [9]), 1 µg/mL (≈ 2.25 µM); in the test with Haemophilus influenzae (setting [10]), 0.25 µg/mL (≈ 0.564 µM); with Klebsiella [5] (Klebsiella, read-out: MIC), 64 µg/mL (≈ 144 µM). Also, the MIC in the test with Klebsiella [6] (Klebsiella, read-out: MIC) was 0.06 µg/mL (≈ 0.135 µM); in the test on Morganella morganii (setting [11]), 1 µg/mL (≈ 2.25 µM); in the test with Pseudomonas aeruginosa (setting [12]), above 128 µg/mL; in the test with Providencia rettgeri (setting [13]), 0.5 µg/mL (≈ 1.13 µM); in the test on Salmonella (Salmonella, read-out: MIC), 0.125 µg/mL (≈ 0.282 µM); in test [7] (setting [14]) it was 32 µg/mL (≈ 72.2 µM). The MIC in the test with Streptococcus pyogenes (setting [15]) amounted to 0.06 µg/mL (≈ 0.135 µM); in the test on Streptococcus pneumoniae (setting [16]) it was 0.06 µg/mL (≈ 0.135 µM); with Staphylococcus aureus (setting [17]), 16 µg/mL (≈ 36.1 µM).

Consider `CO/N=C(/C(=O)N[C@@H]1C(=O)N2C(C(=O)O)=C(S(=O)(=O)c3cccs3)CC[C@H]12)c1csc(N)n1`, for which the MIC in the test with Enterobacter cloacae [1] (setting [8]) was above 128 µg/mL; in the test on Enterobacter cloacae [2] (setting [8]) it was 8 µg/mL (≈ 15.6 µM); in the test with Escherichia coli [3] (setting [9]), 2 µg/mL (≈ 3.91 µM); in the test on Escherichia coli [4] (setting [9]) it was 128 µg/mL (≈ 250 µM); in the test on Haemophilus influenzae (setting [10]), 1 µg/mL (≈ 1.95 µM); in the test on Klebsiella [5] (Klebsiella, read-out: MIC), above 128 µg/mL. For the same compound, the MIC with Klebsiella [6] (Klebsiella, read-out: MIC) is 2 µg/mL (≈ 3.91 µM); in the test on Morganella morganii (setting [11]), 64 µg/mL (≈ 125 µM); in the test with Pseudomonas aeruginosa (setting [12]), above 128 µg/mL; in the test on Providencia rettgeri (setting [13]) it was 64 µg/mL (≈ 125 µM); in the test with Salmonella (Salmonella, read-out: MIC), 0.5 µg/mL (≈ 0.977 µM); in [7] (setting [14]), 16 µg/mL (≈ 31.3 µM). Besides, the MIC with Streptococcus pyogenes (setting [15]) was 0.015 µg/mL (≈ 0.0293 µM); in the test on Streptococcus pneumoniae (setting [16]), 0.03 µg/mL (≈ 0.0586 µM); with Staphylococcus aureus (setting [17]) it was 4 µg/mL (≈ 7.82 µM).

As to `CS(=O)(=O)C1=C(C(=O)O)N2C(=O)[C@@H](NC(=O)COc3ccccc3)[C@H]2SC1` (stereo in doubt; 7 (1-S)), the MIC against Enterobacter cloacae [1] is 128 µg/mL (≈ 310 µM); with Enterobacter cloacae [2], 128 µg/mL (≈ 310 µM); against Escherichia coli [3], 64 µg/mL (≈ 155 µM); in the test on Escherichia coli [4], 128 µg/mL (≈ 310 µM); against Haemophilus influenzae it was 1 µg/mL (≈ 2.42 µM); against Klebsiella [5] it was 128 µg/mL (≈ 310 µM). Further, the MIC in the test on Klebsiella [6] worked out at 8 µg/mL (≈ 19.4 µM); in the test on Morganella morganii, 128 µg/mL (≈ 310 µM); in the test on Pseudomonas aeruginosa, 128 µg/mL (≈ 310 µM); with Providencia rettgeri it was 128 µg/mL (≈ 310 µM); against Salmonella it was 64 µg/mL (≈ 155 µM); in test [7], 0.25 µg/mL (≈ 0.606 µM). For the same compound, the figures for the MIC against Streptococcus pyogenes, against Streptococcus pneumoniae and against Staphylococcus aureus were 0.125 µg/mL (≈ 0.303 µM), 0.25 µg/mL (≈ 0.606 µM) and 0.25 µg/mL (≈ 0.606 µM), respectively.

Regarding `CCS(=O)(=O)C1=C(C(=O)O)N2C(=O)[C@@H](NC(=O)/C(=N/OC)c3csc(N)n3)[C@H]2CC1`, the MIC with Enterobacter cloacae [1] (setting [8]) is above 128 µg/mL; in the test with Enterobacter cloacae [2] (setting [8]) it was 1 µg/mL (≈ 2.19 µM); in the test on Escherichia coli [3] (setting [9]), 0.06 µg/mL (≈ 0.131 µM); in the test on Haemophilus influenzae (setting [10]) it was 0.25 µg/mL (≈ 0.546 µM); in the test with Klebsiella [5] (Klebsiella, read-out: MIC), above 128 µg/mL; in the test on Klebsiella [6] (Klebsiella, read-out: MIC), 0.06 µg/mL (≈ 0.131 µM). Further, the MIC with Morganella morganii (setting [11]) was 2 µg/mL (≈ 4.37 µM); with Pseudomonas aeruginosa (setting [12]), above 128 µg/mL; in the test on Providencia rettgeri (setting [13]), 0.125 µg/mL (≈ 0.273 µM); in the test on Salmonella (Salmonella, read-out: MIC), 0.06 µg/mL (≈ 0.131 µM); in test [7] (setting [14]), 16 µg/mL (≈ 35 µM); in the test on Streptococcus pyogenes (setting [15]), 0.03 µg/mL (≈ 0.0656 µM). For the same compound, the results for the MIC in the test on Streptococcus pneumoniae (setting [16]) and with Staphylococcus aureus (setting [17]) were 0.03 µg/mL (≈ 0.0656 µM) and 8 µg/mL (≈ 17.5 µM), respectively.

Consider `CO/N=C(/C(=O)N[C@@H]1C(=O)N2C(C(=O)O)=C(S(=O)(=O)c3cccnc3)CC[C@H]12)c1csc(N)n1`, for which the MIC with Enterobacter cloacae [1] (setting [8]) is above 128 µg/mL; with Enterobacter cloacae [2] (setting [8]) it was 16 µg/mL (≈ 31.6 µM); with Escherichia coli [3] (setting [9]) it was 1 µg/mL (≈ 1.97 µM); with Escherichia coli [4] (setting [9]) it was 4 µg/mL (≈ 7.9 µM); in the test on Haemophilus influenzae (setting [10]), 1 µg/mL (≈ 1.97 µM); in the test on Klebsiella [5] (Klebsiella, read-out: MIC), above 128 µg/mL. The MIC in the test with Klebsiella [6] (Klebsiella, read-out: MIC) is 2 µg/mL (≈ 3.95 µM); in the test with Morganella morganii (setting [11]) it was above 128 µg/mL; in the test with Pseudomonas aeruginosa (setting [12]), above 128 µg/mL; with Providencia rettgeri (setting [13]), above 128 µg/mL; with Salmonella (Salmonella, read-out: MIC), 2 µg/mL (≈ 3.95 µM); in test [7] (setting [14]), 32 µg/mL (≈ 63.2 µM). Further, the MIC was determined as 0.06 µg/mL (≈ 0.118 µM) with Streptococcus pyogenes (setting [15]), 0.125 µg/mL (≈ 0.247 µM) in the test with Streptococcus pneumoniae (setting [16]) and 16 µg/mL (≈ 31.6 µM) with Staphylococcus aureus (setting [17]).
